Values after ≈ are worked out from the molar mass of the structure shown.
Experiments:
[1] = test system: Enterococcus faecalis; experiment: Minimal inhibitory concentration of compound against Streptococcus faecalis AACC7080; assay type: functional
Outline: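 For S. faecalis, 2-fold dilution MIC in a microtiter system using Iso-sensitest broth and a final inoculum of about 10⁴ cfu/mL. Incubation was 18–24 h at 37 °C. The endpoint was the lowest concentration without visible growth.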

[2] = test system: Streptococcus pyogenes; experiment: Minimal inhibitory concentration of compound against Streptococcus pyogenes C203; assay type: functional
Outline: (§1)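 Streptococci were tested by 2-fold broth microdilution in Todd-Hewitt broth, with a final inoculum of about 10⁴ cfu/mL. After 18–24 h at 37 °C, MIC was read as the lowest concentration with no visible growth.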

[3] = test system: Staphylococcus aureus; experiment: Minimal inhibitory concentration of compound against Staphylococcus aureus Tour determined in iso-sensitest broth supplemented with 30% bovine serum and an inoculum of 10e4 cfu/mL
[4] = test system: Staphylococcus epidermidis; experiment: Minimal inhibitory concentration of compound against […] ATCC 12228; assay type: functional
[5] = test system: Streptococcus pneumoniae; experiment: Minimal inhibitory concentration of compound against Streptococcus pneumoniae UC41; assay type: functional; outline: as §1
[6] = test system: Staphylococcus aureus; experiment: Minimal inhibitory concentration of compound against Staphylococcus aureus Tour in an inoculum of 10e6 cfu/mL; assay type: functional
Outline: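 Twofold microtiter broth dilution in Iso-sensitest broth, with the inoculum raised to 10⁶ cfu/mL. After 18–24 h at 37 °C, MIC was read as the lowest concentration giving no visible growth.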

[7] = test system: Staphylococcus aureus; experiment: Minimal inhibitory concentration of compound against Staphylococcus aureus Tour; assay type: functional
Outline: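 Broth MIC by 2-fold serial dilution in microtiter format, in Iso-sensitest broth, with a final inoculum of about 10⁴ cfu/mL. Plates were incubated 18–24 h at 37 °C. MIC was taken as the lowest concentration with no visible growth.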

[8] = Association constant for compound at 31 degree C was determined; assay type: ADME
Outline: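 UV difference spectroscopy at 31 °C. Antibiotic at 25 μM in 10% methanol/0.02 M sodium citrate buffer, pH 5, sat in sample and reference cells (4-cm path). Ac-D-Ala-D-Ala was added from a 4 mM stock to the sample cell, with buffer added to the reference. The absorbance change was read at 282–285 nm. K_A came from Scatchard plots, with antibiotic concentration set by UV at 279 nm.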

CN(C)CCCNC(=O)[C@H]1NC(=O)[C@H]2NC(=O)[C@H](NC(=O)[C@@H]3NC(=O)[C@H]4NC(=O)[C@@H](Cc5ccc(c(Cl)c5)Oc5cc3cc(c5O)Oc3ccc(cc3Cl)[C@H]2O)NC(=O)[C@H](N)c2ccc(O)c(c2)Oc2cc(O)cc4c2)c2ccc(O)c(c2)-c2c(O)cc(O)cc21
MIC [1]: 0.12 µg/mL (≈ 0.0935 µM) | MIC [2]: 0.06 µg/mL (≈ 0.0468 µM) | MIC [3]: 0.25 µg/mL (≈ 0.195 µM) | MIC [4]: 0.016 µg/mL (≈ 0.0125 µM) | MIC [5]: 0.06 µg/mL (≈ 0.0468 µM) | MIC [6]: 0.12 µg/mL (≈ 0.0935 µM) | MIC [7]: 0.06 µg/mL (≈ 0.0468 µM)

CC(=O)N[C@@H]1[C@H](O[C@@H]2c3ccc(c(Cl)c3)Oc3cc4cc(c3O)Oc3ccc(cc3Cl)C[C@H]3NC(=O)[C@H](N)c5ccc(O)c(c5)Oc5cc(O)cc(c5)[C@H](NC3=O)C(=O)N[C@H]4C(=O)N[C@H]3C(=O)N[C@@H]2C(=O)N[C@H](C(=O)O)c2cc(O)cc(O)c2-c2cc3ccc2O)O[C@@H](CO)[C@@H](O)[C@@H]1O
MIC [1]: 1 µg/mL (≈ 0.713 µM) | MIC [2]: 0.5 µg/mL (≈ 0.357 µM) | MIC [3]: 0.5 µg/mL (≈ 0.357 µM) | MIC [4]: 0.12 µg/mL (≈ 0.0856 µM) | MIC [5]: 1 µg/mL (≈ 0.713 µM) | MIC [6]: 0.25 µg/mL (≈ 0.178 µM) | MIC [7]: 0.5 µg/mL (≈ 0.357 µM)

N[C@H]1C(=O)N[C@@H]2Cc3ccc(c(Cl)c3)Oc3cc4cc(c3O)Oc3ccc(cc3Cl)[C@@H](O)[C@@H]3NC(=O)[C@H](NC(=O)[C@@H]4NC(=O)[C@@H](NC2=O)c2cc(O)cc(c2)Oc2cc1ccc2O)c1ccc(O)c(c1)-c1c(O)cc(O)cc1[C@@H](C(=O)NC1CN2CCC1CC2)NC3=O (stereo partly specified)
MIC [1]: 0.12 µg/mL (≈ 0.0918 µM) | MIC [2]: 0.06 µg/mL (≈ 0.0459 µM) | MIC [3]: 0.5 µg/mL (≈ 0.383 µM) | MIC [4]: 0.06 µg/mL (≈ 0.0459 µM) | MIC [5]: 0.06 µg/mL (≈ 0.0459 µM) | MIC [6]: 0.12 µg/mL (≈ 0.0918 µM) | MIC [7]: 0.12 µg/mL (≈ 0.0918 µM)

CC(=O)N[C@@H]1[C@H](O[C@@H]2c3ccc(c(Cl)c3)Oc3cc4cc(c3O)Oc3ccc(cc3Cl)C[C@H]3NC(=O)[C@H](N)c5ccc(O)c(c5)Oc5cc(O)cc(c5)[C@H](NC3=O)C(=O)N[C@H]4C(=O)N[C@H]3C(=O)N[C@@H]2C(=O)N[C@H](C(=O)O)c2cc(O)cc(O[C@H]4O[C@H](CO)[C@@H](O)[C@@H](O)[C@@H]4O)c2-c2cc3ccc2O)O[C@@H](CO)[C@@H](O)[C@@H]1O
MIC [1]: 2 µg/mL (≈ 1.28 µM) | MIC [2]: 0.5 µg/mL (≈ 0.32 µM) | MIC [3]: 0.5 µg/mL (≈ 0.32 µM) | MIC [4]: 0.25 µg/mL (≈ 0.16 µM) | MIC [5]: 0.5 µg/mL (≈ 0.32 µM) | MIC [6]: 0.5 µg/mL (≈ 0.32 µM) | MIC [7]: 0.25 µg/mL (≈ 0.16 µM)

CCCCCCCCCC(=O)N[C@@H]1[C@H](Oc2c3cc4cc2Oc2ccc(cc2Cl)[C@@H](O[C@@H]2O[C@@H](CO)[C@@H](O)[C@H](O)[C@@H]2NC(C)=O)[C@@H]2NC(=O)[C@H](NC(=O)[C@@H]4NC(=O)[C@H]4NC(=O)[C@@H](Cc5ccc(c(Cl)c5)O3)NC(=O)[C@H](N)c3ccc(O)c(c3)Oc3cc(O)cc4c3)c3ccc(O)c(c3)-c3c(O[C@H]4O[C@H](CO)[C@@H](O)[C@@H](O)[C@@H]4O)cc(O)cc3[C@@H](C(=O)O)NC2=O)O[C@@H](CO)[C@@H](O)[C@@H]1O
MIC [1]: 0.12 µg/mL (≈ 0.0638 µM) | MIC [2]: 0.06 µg/mL (≈ 0.0319 µM) | MIC [3]: 0.5 µg/mL (≈ 0.266 µM) | MIC [4]: 0.25 µg/mL (≈ 0.133 µM) | KA [8]: 1100000 M⁻¹ | MIC [5]: 0.06 µg/mL (≈ 0.0319 µM) | MIC [6]: 0.5 µg/mL (≈ 0.266 µM) | MIC [7]: 0.12 µg/mL (≈ 0.0638 µM)

O=C1Cc2ccc(O)c(c2)Oc2cc(O)cc(c2)[C@@H]2NC(=O)[C@@H](Cc3ccc(c(Cl)c3)Oc3cc4cc(c3O)Oc3ccc(cc3Cl)[C@@H](O)[C@@H]3NC(=O)[C@H](NC(=O)[C@@H]4NC2=O)c2ccc(O)c(c2)-c2c(O)cc(O)cc2[C@@H](C(=O)O)NC3=O)N1
MIC [1]: 0.12 µg/mL (≈ 0.101 µM) | MIC [2]: 0.06 µg/mL (≈ 0.0507 µM) | MIC [3]: 1 µg/mL (≈ 0.845 µM) | MIC [4]: 0.25 µg/mL (≈ 0.211 µM) | KA [8]: 11000 M⁻¹ | MIC [5]: 0.06 µg/mL (≈ 0.0507 µM) | MIC [6]: 0.25 µg/mL (≈ 0.211 µM) | MIC [7]: 0.12 µg/mL (≈ 0.101 µM)

CCCCCCCCCC(=O)N[C@@H]1[C@H](Oc2c3cc4cc2Oc2ccc(cc2Cl)[C@@H](O[C@@H]2O[C@@H](CO)[C@@H](O)[C@H](O)[C@@H]2NC(C)=O)[C@@H]2NC(=O)[C@H](NC(=O)[C@@H]4NC(=O)[C@H]4NC(=O)[C@@H](Cc5ccc(c(Cl)c5)O3)NC(=O)[C@H](N)c3ccc(O)c(c3)Oc3cc(O)cc4c3)c3ccc(O)c(c3)-c3c(O[C@H]4O[C@H](CO)[C@@H](O)[C@@H](O)[C@@H]4O)cc(O)cc3[C@@H](C(=O)N(C)C)NC2=O)O[C@@H](CO)[C@@H](O)[C@@H]1O
MIC [1]: 0.12 µg/mL (≈ 0.0629 µM) | MIC [2]: 0.06 µg/mL (≈ 0.0315 µM) | MIC [3]: 0.5 µg/mL (≈ 0.262 µM) | MIC [4]: 0.06 µg/mL (≈ 0.0315 µM) | MIC [5]: 0.06 µg/mL (≈ 0.0315 µM) | MIC [6]: 0.12 µg/mL (≈ 0.0629 µM) | MIC [7]: 0.12 µg/mL (≈ 0.0629 µM)

Reference: ChEMBL document CHEMBL1124384, “Deaminoteicoplanin and its derivatives. Synthesis, antibacterial activity, and binding strength to Ac-D-Ala-D-Ala” (J Med Chem, 1989)
